Assay outcomes: PubChem BioAssay, Sanford-Burnham Center for Chemical Genomics
An excerpt weighted towards active compounds, which were near 4.1% of everything screened.
Mdm2 MdmX PPI: human Mdm2/MdmX binding inhibition. actives 3% (n = 330,000). SaOS-2 split-luciferase Mdm2/MdmX complementation, luminescence. inhibition, % at 8 µM;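 active = inhibition of at least 50% at 8 µM in the primary screen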
Target sequence (O15151 whole entry, looked up): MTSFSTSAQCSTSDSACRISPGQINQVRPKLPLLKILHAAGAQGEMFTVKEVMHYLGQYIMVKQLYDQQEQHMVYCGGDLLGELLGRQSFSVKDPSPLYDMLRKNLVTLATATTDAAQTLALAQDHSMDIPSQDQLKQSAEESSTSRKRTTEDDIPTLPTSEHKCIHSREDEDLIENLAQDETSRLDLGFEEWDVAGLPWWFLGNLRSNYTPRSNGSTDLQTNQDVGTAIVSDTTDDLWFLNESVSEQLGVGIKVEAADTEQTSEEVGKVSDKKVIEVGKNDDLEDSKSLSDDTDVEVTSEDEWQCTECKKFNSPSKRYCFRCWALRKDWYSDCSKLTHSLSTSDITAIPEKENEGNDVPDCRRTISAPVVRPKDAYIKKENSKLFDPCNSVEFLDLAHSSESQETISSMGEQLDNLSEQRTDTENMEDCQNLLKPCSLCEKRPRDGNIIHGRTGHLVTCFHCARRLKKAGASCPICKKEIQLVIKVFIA
Target sequence (Q00987 whole entry, looked up): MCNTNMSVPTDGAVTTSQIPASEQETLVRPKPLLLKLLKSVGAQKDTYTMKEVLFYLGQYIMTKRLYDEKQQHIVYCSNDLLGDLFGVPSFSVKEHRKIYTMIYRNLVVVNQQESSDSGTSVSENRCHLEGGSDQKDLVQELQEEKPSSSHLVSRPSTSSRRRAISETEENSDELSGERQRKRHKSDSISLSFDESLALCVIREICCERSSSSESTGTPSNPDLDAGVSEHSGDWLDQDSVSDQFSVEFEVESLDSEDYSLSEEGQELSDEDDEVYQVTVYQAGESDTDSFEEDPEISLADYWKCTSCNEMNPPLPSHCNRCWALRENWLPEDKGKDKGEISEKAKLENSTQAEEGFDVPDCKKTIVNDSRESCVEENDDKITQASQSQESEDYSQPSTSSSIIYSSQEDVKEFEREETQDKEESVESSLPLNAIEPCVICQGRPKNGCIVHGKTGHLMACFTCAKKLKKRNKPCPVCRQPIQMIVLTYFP
Apaf-1 inh: inhibitors of human Apaf-1 apoptosome; reconstituted apoptosome caspase-3 activity, DEVD-Rh110 fluorescence; inhibition, % at 20 µM; actives 0.71% (n = 330,000); active = inhibition of at least 40% at 20 µM;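 also: plate controls were DMSO wells for no effect and DEVD-CHO caspase inhibitor wells for full effect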
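Medium: Hepes buffer, pH 7.5 / System: biochemical Apaf-1 apoptosome reconstitution / Measured by: Rh110 fluorescence, excitation 480 nm, emission 540 nm / Times: compound with Apaf-1, dATP, procaspase-3 30 min, then 50 min reaction, room temperature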
XBP1 UPR activ: adaptive UPR (XBP1) activation; CHO-XBP1 luciferase reporter, IRE1-XBP1 UPR activation, luminescence; percent of tunicamycin response, DMSO as zero; AID 463104; actives 0.33% (n = 330,000); activation, % at 20 µM;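 active = versus positive control, 20 µM dose yields 30% or more activation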;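 also: 100% = tunicamycin at 10 µg/mL and 0% = DMSO only wells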
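Assay system: IRE1-XBP1 luciferase reporter CHO line. Input: 1000 cells/well. Buffer or medium: F12 with 10% serum. Doses: 20 µM, 1% DMSO. Times: overnight seeding at 37 °C, 6 h compound treatment at 37 °C. Technique: Steady-Glo luciferase glow luminescence, 10 min after reagent addition.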
UBC13 inh: inhibitors of human UBC13 polyubiquitin chain formation; TR-FRET; inhibition, % at 20 µM; actives 0.47% (n = 330,000); AID 485273; in the data active = inhibition above about 45%, passing the limit was not always enough
CHOP UPR activ: apoptotic UPR (CHOP) activation. CHO-CHOP luciferase reporter, luminescence; percent of tunicamycin response over DMSO baseline. activation, % at 10 µM. actives 0.34% (n = 330,000);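 active = at 10 µM dose, activation of 40% or more, normalized to positive control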;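 also: 100% = tunicamycin at 10 µg/mL and 0% = DMSO alone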
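System: CHO-CHOP luciferase reporter cell line | Buffer or medium: F12 medium containing 10% fetal bovine serum | Doses: One dose, 10 µM in 0.5% DMSO | Times: 6 h compound exposure at 37 °C after overnight seeding | Signal: Luciferase luminescence | Read-out: % activation vs tunicamycin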
UPR CHOP confirm: apoptotic UPR (CHOP) activation, confirmed. shares compounds with CHOP UPR activ. CHO-CHOP cells, CHOP-luciferase reporter luminescence; percent of tunicamycin response, DMSO as zero. activation, % at 10 µM. actives 64% (n = 1,000). AID 463112; in the data active = activation above about 33%;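 also: 0% = DMSO wells and 100% = tunicamycin 10 µg/mL wells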
UPR XBP1 confirm: adaptive UPR (XBP1) activation, confirmed. shares compounds with XBP1 UPR activ. CHO-XBP1 IRE1-XBP1 luciferase reporter, luminescence. activation, % at 20 µM. actives 63% (n = 1,000);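 active = reporter signal at least 30% of the positive control's activation in two or more of four replicate wells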;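 also: plate controls were DMSO negative control for no effect and tunicamycin 10 µg/mL positive control for full effect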
Mdm2-MdmX conf: confirmation of human Mdm2/MdmX interaction inhibitors | shares compounds with Mdm2 MdmX PPI | Mdm2-MdmX binding, luminescent assay | inhibition, % at 8 µM | actives 55% (n = 10,000); in the data active = inhibition above about 40%
FLuc counter: inhibits full-length luciferase, flagging false Mdm2/MdmX hits | actives 77% (n = 6,200) | shares compounds with Mdm2 MdmX PPI | AID 504607 | SaOS-2 full-length luciferase counterscreen, luminescence | inhibition, % at 8 µM;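 active = mean inhibition at 8 µM reaching about 37%, which flags the compound as non-specific, limit read from the data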;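 also: p53-null SaOS-2 cells with luciferase driven by a doxycycline-inducible promoter; compound on cells about two nights before reading with doxycycline added after day one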
Active calls of the source: *.

`COc1ccc(C(=O)N/N=C(\C)c2ccccn2)cc1OC` gave Mdm2 MdmX PPI 99*, Apaf-1 inh 0, XBP1 UPR activ 5, UBC13 inh -8, CHOP UPR activ 355*, UPR CHOP confirm 284* and Mdm2-MdmX conf 15.
O=C(NCCCN1CCCCC1)c1ccc2c(c1)NC(=O)c1ccccc1S2 was read as Mdm2 MdmX PPI 18, Apaf-1 inh 9, XBP1 UPR activ -4, UBC13 inh 27 and CHOP UPR activ 0.
COc1ccccc1/C=N/NC(=O)c1ccc(NC(=O)c2cccc([N+](=O)[O-])c2)cc1 was read as Mdm2 MdmX PPI -6, Apaf-1 inh 8, XBP1 UPR activ -4, UBC13 inh -3 and CHOP UPR activ 0.
For COC(=O)c1sccc1NC(=O)c1cc(-c2ccc(C)cc2C)nc2ccccc12 the results were Mdm2 MdmX PPI 47, Apaf-1 inh 17, XBP1 UPR activ -2, UBC13 inh -6 and CHOP UPR activ 1.
O=c1oc2cc(Oc3c([N+](=O)[O-])cc(C(F)(F)F)cc3[N+](=O)[O-])ccc2c2c1CCCC2 was read as Mdm2 MdmX PPI 67*, Apaf-1 inh 25, XBP1 UPR activ 0, UBC13 inh 5, CHOP UPR activ 54*, UPR CHOP confirm 20 and Mdm2-MdmX conf 14.
For Cc1cc(C)cc(NC(=O)c2cc(C)nc3ccccc23)c1 the results were Mdm2 MdmX PPI -3, Apaf-1 inh -1, XBP1 UPR activ -4, UBC13 inh -3 and CHOP UPR activ -2.
For COc1ccc(CNC(=O)COc2ccc(C(=O)c3ccc(F)cc3)cc2)cc1 the results were Mdm2 MdmX PPI 61*, Apaf-1 inh 7, XBP1 UPR activ 4, UBC13 inh 3, CHOP UPR activ 56*, UPR CHOP confirm -2, Mdm2-MdmX conf 47* and FLuc counter 89*.
For O=C(Nc1ccccc1)C1=C[C@H](C2CCCCC2)C[C@H](OCc2ccc(CO)cc2)O1 the results were Mdm2 MdmX PPI 37, Apaf-1 inh 22, XBP1 UPR activ 2, UBC13 inh 22 and CHOP UPR activ 2.
`O=C(COc1ccc(/C=N/NC(=O)c2cc3ccccc3o2)cc1Cl)Nc1ccccc1` gave Mdm2 MdmX PPI 97*, Apaf-1 inh 15, XBP1 UPR activ 7, UBC13 inh -11, CHOP UPR activ 51*, UPR CHOP confirm -3 and Mdm2-MdmX conf -100.
Screening O=[N+]([O-])c1cc2cccnc2c2ncccc12 returned Mdm2 MdmX PPI 22, Apaf-1 inh 2, XBP1 UPR activ -3, UBC13 inh -24 and CHOP UPR activ 2.
`COc1ccc(NC(=O)COC(=O)Cc2c(F)cccc2Cl)cc1OC` gave Mdm2 MdmX PPI 8, Apaf-1 inh 5, XBP1 UPR activ -2, UBC13 inh 4 and CHOP UPR activ -1.
`COc1cccc(N2CCN(CC(=O)Nc3ccccc3C(=O)NCc3ccccc3)CC2)c1` gave Mdm2 MdmX PPI 8, Apaf-1 inh 17, XBP1 UPR activ 0, UBC13 inh 11 and CHOP UPR activ 1.
Screening COC(=O)c1cc(=O)n(CCc2ccc(OC)cc2)c(=Nc2ccc(F)c(Cl)c2)s1 returned Mdm2 MdmX PPI 71*, Apaf-1 inh 24, XBP1 UPR activ 10, UBC13 inh -1, CHOP UPR activ 60*, UPR CHOP confirm 40* and Mdm2-MdmX conf -3.
For O=C(Cc1ccc(Cl)c(Cl)c1)Nc1ccc2[nH]c(=O)[nH]c2c1 the results were Mdm2 MdmX PPI 8, Apaf-1 inh -29, XBP1 UPR activ 0, UBC13 inh 4 and CHOP UPR activ -1.
`O=C(CSc1ccccn1)Nc1nonc1[N+](=O)[O-]` gave Mdm2 MdmX PPI 95*, Apaf-1 inh 9, XBP1 UPR activ -6, UBC13 inh -3, CHOP UPR activ 85*, UPR CHOP confirm 42*, Mdm2-MdmX conf 80* and FLuc counter 29.
Screening O=C(COC(=O)c1cc(S(=O)(=O)N2CCCCC2)ccc1N1CCOCC1)c1ccc(F)cc1 returned Mdm2 MdmX PPI 14, Apaf-1 inh 19, XBP1 UPR activ 0, UBC13 inh 0 and CHOP UPR activ 2.
Screening COC(=O)c1ccc(COc2ccccc2/C=C(\C#N)C(=O)Nc2c(C)cccc2C)cc1 returned Mdm2 MdmX PPI 93*, Apaf-1 inh 12, XBP1 UPR activ 65*, UBC13 inh 0, CHOP UPR activ 128*, UPR CHOP confirm 85*, UPR XBP1 confirm 65*, Mdm2-MdmX conf 53* and FLuc counter 42*.
`O=C(Cn1nnc(-c2cccs2)n1)NNC(=O)c1ccccc1Cl` gave Mdm2 MdmX PPI 9, Apaf-1 inh -20, XBP1 UPR activ -1, UBC13 inh -2 and CHOP UPR activ 2.
`COc1ccc(/C=C2\CN(Cc3ccccc3)C/C(=C\c3ccc(OC)c(O)c3)C2=O)cc1O` gave Mdm2 MdmX PPI 98*, Apaf-1 inh 33, XBP1 UPR activ -8, UBC13 inh -37, CHOP UPR activ 51*, UPR CHOP confirm 43*, Mdm2-MdmX conf 100* and FLuc counter 51*.
Screening Cc1ccc(C(=O)Sc2cccccc2=O)cc1 returned Mdm2 MdmX PPI 100*, Apaf-1 inh 9, XBP1 UPR activ 0, UBC13 inh -33, CHOP UPR activ 112*, UPR CHOP confirm 17, Mdm2-MdmX conf 82* and FLuc counter 23.
O=c1/c(=C/c2ccc(O)cc2)sc2nc3cc(Br)cnc3n12 was read as Mdm2 MdmX PPI 58*, Apaf-1 inh -14, XBP1 UPR activ 79*, UBC13 inh -7, CHOP UPR activ 63*, UPR CHOP confirm 13, UPR XBP1 confirm 21, Mdm2-MdmX conf 28 and FLuc counter 40*.
`Cc1ccc(C(=O)C(C(=O)/C=C/c2ccccc2)=C2SCCCS2)cc1` gave Mdm2 MdmX PPI 98*, Apaf-1 inh 24, XBP1 UPR activ 30*, UBC13 inh -11, CHOP UPR activ 75*, UPR CHOP confirm 96*, UPR XBP1 confirm 39*, Mdm2-MdmX conf 90* and FLuc counter 54*.
